PubChem BioAssay AID623961 (The Scripps Research Institute Molecular Screening Center, 2012)
Where “and” joins values, the source holds several entries; their conditions need not be identical. Equal values may be shown once. Calls of active or inactive are those of the source.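 How the source made its calls: active means mean cell viability below 80%; inactive means the rest.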

Tested on: Huh-7.5 Rluc-replicon viability, CellTiter-Glo ATP, 72 h
Experiment: cytotoxicity in HCV replicon hepatoma cells, late-stage follow-up, cytotoxicity control for HCV NS3 helicase inhibitor project, cell-based, luminescence (AID 623961)
Settings: at 10 µM; stronger effect = lower value
Method in brief: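 System: Huh-7.5 human hepatoma cells harboring HCV Renilla luciferase replicon / Compound dosing: 10 µM single concentration, 0.5% DMSO / Schedule: cell attachment 4-5 h, compound exposure 72 h at 37 °C, 5% CO2 / Technique: ATP luminescence after 30 min lysis at 23 °C / Read-out: mean % viability / Buffer or medium: fresh growth medium at readout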

| Structure (SMILES) | viability |
| --- | --- |
| Cc1ccc(NC(=O)Nc2ccc(-c3nc4ccc(-c5nc6ccc(C)c(S(=O)(=O)O)c6s5)cc4s3)cc2)cc1 | 93% (inactive) |
| Cc1ccc2nc(-c3ccc4nc(-c5ccc(NC(=O)Nc6ccc(Cl)cc6)cc5)sc4c3)sc2c1S(=O)(=O)O | 98% (inactive) |
| Cc1ccc2nc(-c3ccc(N)cc3)sc2c1S(=O)(=O)O | 104% (inactive) |
| Cc1ccc2nc(-c3ccc4nc(-c5ccc(NC(=O)c6ccccc6)cc5)sc4c3)sc2c1S(=O)(=O)O | 88% (inactive) |
| Cc1ccc2nc(-c3ccc4nc(-c5ccc(NC(=O)c6ccc(C(F)(F)F)c(F)c6)cc5)sc4c3)sc2c1S(=O)(=O)O | 129% (inactive) |
| Cc1ccc2nc(-c3ccc4nc(-c5ccc(NC(=O)c6ccncc6)cc5)sc4c3)sc2c1S(=O)(=O)O | 117% (inactive) |
| Cc1ccc2nc(-c3ccc4nc(-c5ccc(NC(=O)c6cc(F)ccc6C(F)(F)F)cc5)sc4c3)sc2c1S(=O)(=O)O | 118% (inactive) |
| CS(=O)(=O)c1ccc2nc(NC(=O)c3ccc4ncsc4c3)sc2c1 | 41% |
| Cc1ccc2nc(-c3ccc4nc(-c5ccc(NC(=O)c6cccc7ccccc67)cc5)sc4c3)sc2c1S(=O)(=O)O | 103% (inactive) |
| CN1CCN(Cc2cc(CN3CCN(C)CC3)c(O)c(=O)c(CN3CCN(C)CC3)c2)CC1 | 69% |
| Cc1ccc2nc(-c3ccc4nc(-c5ccc(NC(=O)c6ccc(Cl)cc6)cc5)sc4c3)sc2c1S(=O)(=O)O | 84% (inactive) |
| Cc1ccc2nc(-c3ccc4nc(-c5ccc(NC(=O)c6ccc7nc(-c8ccc(NC(=O)OCC9c%10ccccc%10-c%10ccccc%109)cc8)sc7c6)cc5)sc4c3)sc2c1S(=O)(=O)O | 90% (inactive) and 95% (inactive) |
| O=C(Nc1nc2ccc(Br)cc2s1)c1ccc2ncsc2c1 | 89% (inactive) |
| Cc1ccc2nc(-c3ccc4nc(-c5ccc(NC(=O)c6ccc(N)cc6)cc5)sc4c3)sc2c1S(=O)(=O)O | 93% (inactive) |
| Cc1ccc2nc(-c3ccc(NC(=O)c4ccc(NC(=O)c5ccc(NC(=O)OCC6c7ccccc7-c7ccccc76)cc5)cc4)cc3)sc2c1S(=O)(=O)O | 113% (inactive) |
| Cc1ccc2nc(-c3ccc4nc(-c5ccc(NC(=O)c6ccc(C(C)(C)C)cc6)cc5)sc4c3)sc2c1S(=O)(=O)O | 87% (inactive) |
| Cc1ccc2nc(-c3ccc(NC(=O)c4ccc(NS(=O)(=O)c5ccccc5)cc4)cc3)sc2c1S(=O)(=O)O | 119% (inactive) |
| Cc1ccc2nc(-c3ccc4nc(-c5ccc(NC(=O)c6cccc(C(F)(F)F)c6)cc5)sc4c3)sc2c1S(=O)(=O)O | 121% (inactive) |
| Cc1ccc2nc(-c3ccc4nc(-c5ccc6nc(-c7ccc(N)cc7)sc6c5)sc4c3)sc2c1S(=O)(=O)O | 91% (inactive) |
| Cc1ccc2nc(-c3ccc4nc(-c5ccc(NC(=O)c6ccc7nc(-c8ccc(N)cc8)sc7c6)cc5)sc4c3)sc2c1S(=O)(=O)O | 85% (inactive) |
| Cc1ccc2nc(-c3ccc4nc(-c5ccc(NC(=O)Nc6ccccc6)cc5)sc4c3)sc2c1S(=O)(=O)O | 108% (inactive) |
| Cc1ccc2nc(-c3ccc4nc(-c5ccc(N)cc5)sc4c3)sc2c1S(=O)(=O)O | 85% (inactive) and 105% (inactive) and 95% (inactive) |
| Cc1ccc2nc(-c3ccc4nc(-c5ccc(NC(=O)c6c(F)cccc6C(F)(F)F)cc5)sc4c3)sc2c1S(=O)(=O)O | 122% (inactive) |
| Cc1ccc2nc(-c3ccc4nc(-c5ccc(NC(=O)c6ccc(C(F)(F)F)cc6)cc5)sc4c3)sc2c1S(=O)(=O)O | 90% (inactive) |
| Cc1ccc2nc(-c3ccc4nc(-c5ccc(NC(=O)c6cc(C(F)(F)F)ccc6F)cc5)sc4c3)sc2c1S(=O)(=O)O | 132% (inactive) |
| Cc1cc2sc(-c3ccc4nc(-c5ccc(N)cc5)sc4c3)nc2cc1S(=O)(=O)O | 87% (inactive) |

| Structure (SMILES) | viability |
| --- | --- |
| COc1ccc(NC(=O)Nc2ccc(-c3nc4ccc(-c5nc6ccc(C)c(S(=O)(=O)O)c6s5)cc4s3)cc2)cc1 | 99% (inactive) |
| COc1ccc(S(=O)(=O)Nc2ccc(-c3nc4ccc(-c5nc6ccc(C)c(S(=O)(=O)O)c6s5)cc4s3)cc2)cc1 | 75% |
| Cc1ccc2nc(-c3ccc4nc(-c5ccc(N(C)C(=O)c6ccc7ccccc7c6)cc5)sc4c3)sc2c1S(=O)(=O)O | 101% (inactive) |
| Cc1cc2sc(-c3ccc(N)cc3)nc2cc1S(=O)(=O)O | 88% (inactive) |
| Cc1ccc2nc(-c3ccc4nc(-c5ccc(NC(=O)c6ccc(CNC(=O)OCC7c8ccccc8-c8ccccc87)cc6)cc5)sc4c3)sc2c1S(=O)(=O)O | 102% (inactive) |
| Cc1ccc2nc(-c3ccc4nc(-c5ccc(NC(=O)Nc6ccc(F)cc6)cc5)sc4c3)sc2c1S(=O)(=O)O | 93% (inactive) |
| NS(=O)(=O)c1ccc2nc(NC(=O)c3ccc4ncsc4c3)sc2c1 | 94% (inactive) |
| COc1ccc2sc(NC(=O)c3ccc4ncsc4c3)nc2c1 | 50% |
| Cc1ccc2nc(-c3ccc4nc(-c5ccc(NC(=S)Nc6ccccc6)cc5)sc4c3)sc2c1S(=O)(=O)O | 98% (inactive) |
| Cc1ccc2nc(-c3ccc4nc(NC(=O)c5ccc6ncoc6c5)sc4c3)sc2c1 | 28% |
| CCOc1ccc2c(NNC(=O)c3cnccn3)c3c(nc2c1)CCCC3 | 31% |
| Cc1ccc(C(=O)Nc2ccc(-c3nc4ccc(-c5nc6ccc(C)c(S(=O)(=O)O)c6s5)cc4s3)cc2)cc1 | 87% (inactive) |
| Cc1cc(C(O)(c2ccc(Nc3ccccc3)cc2)c2ccc(Nc3ccc(S(=O)(=O)O)cc3)cc2)ccc1N (stereo unspecified) | 73% |
| Cc1ccc2nc(-c3ccc4nc(-c5ccc(NC(=O)c6ccc(Br)cc6)cc5)sc4c3)sc2c1S(=O)(=O)O | 113% (inactive) |
| COc1ccc(C(=O)Nc2ccc(-c3nc4ccc(-c5nc6ccc(C)c(S(=O)(=O)O)c6s5)cc4s3)cc2)cc1 | 85% (inactive) |
| Cc1ccc2nc(-c3ccc(NC(=O)c4ccc(NC(=S)Nc5ccccc5)cc4)cc3)sc2c1S(=O)(=O)O | 106% (inactive) |
| Cc1ccc2nc(-c3ccc4nc(-c5ccc6nc(-c7ccc8nc(-c9ccc(N)cc9)sc8c7)sc6c5)sc4c3)sc2c1S(=O)(=O)O | 94% (inactive) and 83% (inactive) |
| CC(=O)Nc1ccc(-c2nc3ccc(-c4nc5ccc(C)c(S(=O)(=O)O)c5s4)cc3s2)cc1 | 102% (inactive) |
| Cc1ccc2nc(-c3ccc(NC(=O)c4ccc(NC(=O)OCC5c6ccccc6-c6ccccc65)cc4)cc3)sc2c1S(=O)(=O)O | 108% (inactive) |
| Cc1ccc2c(sc(-c3ccc4c(c3)sc(-c3ccc5c(c3)sc(-c3ccc(N(C)C)cc3)[n+]5C)[n+]4C)[n+]2C)c1S(=O)(=O)O (tested in a mixture with another compound) | 83% (inactive) |
| Cc1ccc2nc(-c3ccc4nc(-c5ccc(NC(=O)c6ccc7ncoc7c6)cc5)sc4c3)sc2c1S(=O)(=O)O | 114% (inactive) |
| Cc1ccc2nc(-c3ccc4nc(-c5ccc(NS(=O)(=O)c6ccc(C(F)(F)F)cc6)cc5)sc4c3)sc2c1S(=O)(=O)O | 101% (inactive) |
| O=C(Nc1ccc(-c2nc3ccccc3[nH]2)cc1)c1ccc2ncsc2c1 | 96% (inactive) |
| Cc1ccc2nc(-c3ccc4nc(-c5ccc(NC(=O)c6cccc(Cl)c6)cc5)sc4c3)sc2c1S(=O)(=O)O | 112% (inactive) |
| Cc1ccc2nc(-c3ccc4nc(-c5ccc(NC(=O)c6ccc7ccccc7c6)cc5)sc4c3)sc2c1S(=O)(=O)O | 87% (inactive) and 99% (inactive) |
